# Measurements taken from paper PMC3145891 (Naunyn-Schmiedeberg's Archives of Pharmacology, 2011).
# Several values for one entry are separate records, joined by “and”; a condition that tells them apart may be missing. Identical values can stand only once. Entries after “also recorded” stand apart in the source; their conditions may differ.
# How the values were obtained:
# [1] = system: cGMP antibody (ENZO cGMP-EIA); experiment: ENZO cGMP-EIA, acetylation protocol; assay type: binding; conditions: for Specificity ENZO cGMP-EIA: EC50cGMP/EC50Analog, acetylated
# [2] = system: cGMP antibody (IBL cGMP-RIA); experiment: IBL cGMP-RIA; assay type: binding; conditions: for Specificity IBL cGMP-RIA: EC50cGMP/EC50Analog; for Binding constant relative to cGMP: IBL cGMP-RIA
# [3] = Lipophilicity; assay type: physicochemical; conditions: calculated from log Kw data, cGMP scale
# [4] = system: cAMP antibody (ENZO cAMP-EIA); experiment: ENZO cAMP-EIA, acetylation protocol; assay type: binding; conditions: for Specificity ENZO cAMP-EIA: EC50cAMP/EC50Analog, acetylated
# [5] = system: cAMP antibody (IBL cAMP-RIA); experiment: IBL cAMP-RIA; assay type: binding; conditions: for Specificity IBL cAMP-RIA: EC50cAMP/EC50Analog
# [6] = system: PKA (VASP phosphorylation) in human platelets; experiment: VASP phosphorylation western blot, pVASP Ser-157; assay type: cell-based; conditions: pVASP antibody 5C6
# In short: (§1)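 Washed human platelets were exposed to various analog concentrations for the indicated times. Protein extracts (10 µg) were run on 9% reducing SDS-PAGE and wet-blotted to nitrocellulose. Blots were blocked in 3% milk/Tris-saline-Tween and probed 1:10,000 with 16C2 (pVASP Ser-239, PKG site) or 5C6 (pVASP Ser-157, PKA site). HRP goat anti-mouse (1:5,000) and ECL gave detection.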
# [7] = system: PKA II; conditions: ref Poppe et al. (2008); cited from earlier work
# [8] = system: cGMP antibody (Cayman cGMP-EIA); experiment: Cayman cGMP-EIA; assay type: binding; conditions: EC50cGMP/EC50Analog
# [9] = system: PKG (VASP phosphorylation) in human platelets; experiment: VASP phosphorylation western blot, pVASP Ser-239; assay type: cell-based; conditions: for Concentration for maximal VASP phosphorylation: after 20 min, pVASP antibody 16C2
# In short: as §1
# [10] = system: PKG Iβ; conditions: ref Poppe et al. (2008); cited from earlier work
# [11] = system: human platelets; experiment: Cell membrane permeability in washed human platelets; assay type: in vitro ADME; conditions: for Time to equilibrium of inside/outside concentration: platelets, Fig. 1b; for cNMP conc. inside platelets (% of external): washed human platelets, 37°C, normally 20 min
# In short: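 Human blood from medication-free donors was collected into citrate–EGTA buffer. Platelet-rich plasma (300×g) was pelleted (380×g), washed in Hepes buffer pH 7.4 and used at 3 × 10^8 platelets/ml. Cells were exposed to analogs at 37°C, normally for 20 min or over a time course. They were lysed in […] buffer pH 8.1 with 1 mM IBMX on ice, then freeze/thaw and needle disruption. Lyophilized supernatant went to EIA, assuming a 5.2 fl cell volume.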
# [12] = system: cGMP antibody (ENZO cGMP-EIA); experiment: ENZO cGMP-EIA, non-acetylated; assay type: binding; conditions: non-acetylated cGMP-EIA from ENZO
# [13] = system: CHO cells; experiment: Cell membrane permeability in CHO cells; assay type: in vitro ADME, Chinese hamster; conditions: serum-free medium, normally 20 min
# In short: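 CHO cells were grown in DMEM with 10% FBS and 1% penicillin/streptomycin at 37°C, 5% CO2. Cells were exposed to various analog concentrations in serum-free medium, normally for 20 min, then PBS-washed. Lysis used hypotonic buffer on ice for 30 min, scraping, liquid-nitrogen freeze/thaw and needle disruption. Cleared supernatant was lyophilized for EIA. Intracellular concentration assumed a 1.5 pl cell volume; % permeability = intracellular/extracellular […].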
# [14] = system: cAMP and cGMP antibodies of the tested immunoassays; experiment: Interference with the tested cAMP and cGMP immunoassays; assay type: binding
smiles,measurement,setting,value
"O=c1c2nc(Br)n([C@@H]3O[C@@H]4CO[P@@](O)(=S)O[C@H]4[C@H]3O)c2nc2[nH]c(-c3ccccc3)cn12 (single isomer, unassigned) [Rp-8-Br-PET-cGMPS]","Cross-reactivity / binding to the cGMP antibody in the EIA, result in words",[1],does not bind
same,Specificity ENZO cGMP-EIA,[1],0.002
same,Specificity IBL cGMP-RIA,[2],0.011
same,Relative lipophilicity,[3],200
"Nc1ncnc2c1nc(Br)n2C1OC2COP(O)(=S)OC2C1O (single isomer, unassigned) [Rp-8-Br-cAMPS, 8-Bromoadenosine-3`,5`- cyclic monophosphorothioate, Rp-isomer]",Specificity ENZO cAMP-EIA,[4],0.003
"Nc1ncnc2c1ncn2[C@@H]1O[C@@H]2COP(O)(=S)O[C@H]2[C@H]1O (single isomer, unassigned) [Rp-cAMPS, Adenosine- 3`,5`- cyclic monophosphorothioate, Rp-isomer]","Cross-reactivity in the cAMP-EIA, result in words",[4],strong cross-reactivity; also recorded: significant cross-reactivity
same,Specificity ENZO cAMP-EIA,[4],0.68
same,Specificity IBL cAMP-RIA,[5],0.67
same,Binding constant relative to cAMP,[5]; IBL cAMP-RIA,~66%
"Nc1nc2c(ncn2[C@@H]2O[C@@H]3COP(O)(=S)O[C@H]3[C@H]2O)c(=O)[nH]1 (single isomer, unassigned) [Rp-cGMPS, Guanosine- 3`,5`- cyclic monophosphorothioate, Rp-isomer]",Specificity ENZO cGMP-EIA,[1],0.0027
same,Specificity IBL cGMP-RIA,[2],0.10
"O[C@@H]1[C@@H]2OP(O)(=S)OC[C@H]2O[C@H]1n1cnc2cc(Cl)c(Cl)cc21 (single isomer, unassigned) [Sp-5,6-DCl-cBIMPS]",Concentration needed for comparable VASP phosphorylation (PKA activation),[6],100 µM
same,Activation PKA II Ka,[7],0.12 µM
same,Specificity IBL cAMP-RIA,[5],0.005
"O=C(Nc1ncnc2c1ncn2[C@@H]1O[C@@H]2COP(=O)(O)OC2C1O)c1ccccc1 (stereo in doubt) [6-Bnz-cAMP, N^6-Benzoyladenosine-3`,5`- cyclic monophosphate]",Specificity ENZO cAMP-EIA,[4],0.006
same,Specificity IBL cAMP-RIA,[5],0.009
"Nc1nc2c(nc(Sc3ccc(Cl)cc3)n2C2O[C@@H]3COP(=O)(O)O[C@H]3[C@H]2O)c(=O)[nH]1 (stereo in doubt) [8-pCPT-cGMP, 8-(4-Chlorophenylthio)guanosine-3`,5`- cyclic monophosphate]",Specificity Cayman cGMP-EIA,[8],0.0008
same,"Cross-reactivity / binding to the cGMP antibody in the EIA, result in words",[1],strong cross-reactivity
same,Specificity ENZO cGMP-EIA,[1],2.40
same,Specificity IBL cGMP-RIA,[2],0.30
same,Binding constant relative to cGMP,[2],~30%
same,Concentration for maximal VASP phosphorylation,[9]; human platelets,50 µM
same,Activation PKG Iβ Ka,[10],0.9 µM
same,Time to equilibrium of inside/outside concentration,[11],10 to 20 min
same,cNMP conc. inside platelets (% of external),[11],19.6 ± 4.7%
"Nc1nc2c(ncn2[C@H]2C[C@@H]3OP(=O)(O)OC[C@H]3O2)c(=O)[nH]1 [2′-dcGMP, 2`- Deoxyguanosine- 3`,5`- cyclic monophosphate]",Relative binding EC50cGMP/EC50Analog,[12],2.2 and 2.21
same,Specificity ENZO cGMP-EIA,[1],0.052
same,"VASP phosphorylation (PKG site), result in words",[9]; concentrations up to 2 mM,no VASP phosphorylation
same,Activation PKG Iβ Ka,[10],21 µM
same,"Diffusion into the cell, result in words",[11]; compounds with log Kw < 1,too hydrophilic for any diffusion into the cell
same,cNMP conc. inside platelets (% of external),[11],0.5 ± 0.1%
same,cNMP conc. inside CHO cells (% of external),[13],0.3 ± 0.5%
"CCCC(=O)Nc1ncnc2c1ncn2[C@@H]1O[C@@H]2COP(=O)(O)O[C@H]2[C@H]1O [6-MB-cAMP, N^6-Monobutyryladenosine-3`,5`-cyclic monophosphate]",Specificity ENZO cAMP-EIA,[4],0.004
same,Specificity IBL cAMP-RIA,[5],0.012
"O=c1c2nc(Br)n([C@@H]3O[C@@H]4COP(=O)(O)O[C@H]4[C@H]3O)c2nc2[nH]c(-c3ccccc3)cn12 [8-Br-PET-cGMP, β-Phenyl-1,N^2-etheno-8-Bromoguanosine-3`,5`- cyclic monophosphate]",Relative binding EC50cGMP/EC50Analog,[12],0.08
same,Specificity ENZO cGMP-EIA,[1],0.10
same,Percent of the cGMP affinity to the antibody,[1]; ENZO cGMP-EIA,10%
same,Specificity IBL cGMP-RIA,[2],0.015
same,Concentration sufficient to activate PKG,"[9]; human platelets, VASP phosphorylation",0.25 µM
same,Activation PKG Iβ Ka,[10],0.009 µM
same,cNMP conc. inside platelets (% of external),[11],30.9 ± 5.7%
same,cNMP conc. inside CHO cells (% of external),[13],24.1 ± 9.7%
"Nc1ncnc2c1nc(Br)n2[C@@H]1O[C@@H]2COP(=O)(O)O[C@H]2[C@H]1O [8-Br-cAMP, 8-Bromoadenosine-3`,5`- cyclic monophosphate]",Specificity ENZO cAMP-EIA,[4],0.004
same,Concentration needed for comparable VASP phosphorylation (PKA activation),[6],500 µM
same,Activation PKA II Ka,[7],0.09 µM
same,Specificity IBL cAMP-RIA,[5],0.026
"Nc1nc2c(nc(Br)n2[C@@H]2O[C@@H]3COP(=O)(O)O[C@H]3[C@H]2O)c(=O)[nH]1 [8-Br-cGMP, 8-Bromoguanosine-3`,5`- cyclic monophosphate]",Relative binding EC50cGMP/EC50Analog,[12],6.40
same,"Cross-reactivity / binding to the cGMP antibody in the EIA, result in words",[1],strong cross-reactivity
same,Specificity ENZO cGMP-EIA,[1],4.90
same,Specificity IBL cGMP-RIA,[2],0.20
same,Binding constant relative to cGMP,[2],~20%
same,Concentration for maximal VASP phosphorylation,[9]; human platelets,200 µM
same,Activation PKG Iβ Ka,[10],1.0 µM
same,Time to equilibrium of inside/outside concentration,[11],10 to 20 min
same,cNMP conc. inside platelets (% of external),[11],12.1 ± 3.5%
same,cNMP conc. inside CHO cells (% of external),[13],13.5 ± 11.5%
"CO[C@@H]1[C@@H]2OP(=O)(O)OC[C@H]2O[C@H]1n1c(Sc2ccc(Cl)cc2)nc2c(N)ncnc21 [8-pCPT-2′-OMe-cAMP, 8-(4-Chlorophenylthio)-2`-O-methyladenosine-3`,5`- cyclic monophosphate]",Specificity ENZO cAMP-EIA,[4],0.0003
same,Specificity ENZO cGMP-EIA,[1],0.0002
same,Specificity IBL cGMP-RIA,[2],<10^−4
same,Specificity IBL cAMP-RIA,[5],0.0066
"Nc1ncnc2c1nc(Sc1ccc(Cl)cc1)n2[C@@H]1O[C@@H]2COP(=O)(O)O[C@H]2[C@H]1O [8-pCPT-cAMP, 8-(4-Chlorophenylthio)adenosine-3`,5`- cyclic monophosphate]",Specificity ENZO cAMP-EIA,[4],0.0005
"CCCCCCC(C(C)O)n1cnc2c(N)ncnc21.Cl (centres unmarked) [EHNA, 3-(6-aminopurin-9-yl)nonan-2-ol hydrochloride]","Interference / cross-reaction with the tested immunoassays, result in words",[14],do not interfere
"CC(C)Cn1c(=O)n(C)c(=O)c2[nH]cnc21 [IBMX, 3-Isobutyl-1-methylxanthine]",Specificity ENZO cAMP-EIA,[4],<10^−5
same,Specificity Cayman cGMP-EIA,[8],<10^−5
same,Specificity ENZO cGMP-EIA,[1],<10^−6
same,Specificity IBL cGMP-RIA,[2],<10^−6
same,Specificity IBL cAMP-RIA,[5],<10^−4
same,"Interference / cross-reaction with the tested immunoassays, result in words",[14],do not interfere
"Cn1c(=O)c2[nH]cnc2n(C)c1=O [Theophylline, 1,3-dimethyl-7H-purine-2,6-dione]","Interference / cross-reaction with the tested immunoassays, result in words",[14],do not interfere
"Nc1nc2c(ncn2[C@@H]2O[C@@H]3COP(=O)(O)O[C@H]3[C@H]2O)c(=O)[nH]1 [cGMP, Guanosine- 3`,5`- cyclic monophosphate]",Relative binding EC50cGMP/EC50Analog,[12],1.00
same,Specificity Cayman cGMP-EIA,[8],1.00
same,Specificity ENZO cGMP-EIA,[1],1.00
same,Specificity IBL cGMP-RIA,[2],1.00
same,Activation PKG Iβ Ka,[10],0.9 µM
